From ChEMBL document CHEMBL4480454, “Parvifoline Derivatives as Tubulin Polymerization Inhibitors” (J Nat Prod, 2019) come the findings set out here.

The species named for assay [1] is Sus scrofa. Put plainly: Inhibition of porcine brain tubulin alpha/beta polymerization at 10 uM measured every minute for 60 mins relative to colchicine. An outline of the steps:
(§1)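 Turbidity assay with porcine brain α,β-tubulin (97%), final 2 mg/mL, in pH 6.9 buffer of 80.0 mM PIPES sesquisodium, 2.0 mM MgCl2, 0.5 mM EGTA and 1.0 mM GTP. Tubulin added at 0 °C to compound in DMSO, then A450 read every minute for 60 min at 37 °C. Time-zero reading subtracted. […] Triplicate; ANOVA with Tukey test.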

Assay [2] is filed under the species Sus scrofa. Put plainly: Inhibition of porcine brain tubulin alpha/beta polymerization at 50 uM measured every minute for 90 mins relative to colchicine.
The species entered for assay [3] is Sus scrofa. Kind of assay: Inhibition of porcine brain tubulin alpha/beta polymerization at 10 uM measured every minute for 90 mins relative to colchicine.
For assay [4], the species on record is Sus scrofa. Kind of assay: Inhibition of porcine brain tubulin alpha/beta polymerization at 50 uM measured every minute for 60 mins relative to colchicine. The method, boiled down: as §1
Assay [5] is filed under the species Sus scrofa. Kind of assay: Competitive inhibition of colchicine binding to porcine brain tubulin alpha/beta polymerization at 10 to 50 uM preincubated for 30 mins followed by 50 uM colchicine addition and measured after 60 mins by fluorescence assay. The method, boiled down:
(§2)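 Porcine brain α,β-tubulin (97%) in general buffer pH 6.9 (80.0 mM PIPES sesquisodium, 2.0 mM MgCl2, 0.5 mM EGTA), no GTP, final 1 mg/mL, added at 0 °C to compound in DMSO (final 10, 20, 50 μM). […] DMSO control included.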

Assay [6] is filed under the species Sus scrofa. Put plainly: Induction of porcine brain tubulin alpha/beta polymerization at 10 uM measured every minute for 30 mins.
The species named for assay [7] is Sus scrofa. Kind of assay: Competitive inhibition of colchicine binding to porcine brain tubulin alpha/beta polymerization at 10 to 50 uM preincubated for 30 mins followed by 5 uM colchicine addition and measured after 60 mins by fluorescence assay. An outline of the steps:
as §2

In a further assay the test system is HCT-116. Put plainly: Cytotoxicity against human HCT116 cells assessed as reduction in cell viability after 72 hrs by SRB assay. It counts as functional, cell-based. To be noted: HCT-116, 72 h. On the technique in general: The SRB assay estimates cell density from bound dye.
The subject of the next assay is HeLa. Put plainly: Cytotoxicity against human HeLa cells assessed as reduction in cell viability after 72 hrs by SRB assay. It counts as functional, cell-based.

Active and inactive are the calls of the source. The rule behind the calls is not given here.

What is called inhibition is the relative decrease from the control value, in per cent. As to `Cc1cc2c(cc1O)[C@H](C)CCC[C@]1(C)O[C@H]21`, the inhibition came out at 30.3% in the assay listed under Sus scrofa [1], 36.9% in the assay filed under Sus scrofa [2], 8.3% in the assay filed under Sus scrofa [3] and 19.3% in the assay listed under Sus scrofa [4].
For the compound `Cc1cc2c(cc1O)[C@@]1(C)CC[C@H](O1)[C@H](C)C2`, the inhibition in the assay listed under Sus scrofa [1] was 40.2%; in the assay listed under Sus scrofa [2], 67%; in the assay listed under Sus scrofa [3] it was 43.7%; in the assay filed under Sus scrofa [4], 66.3%.
Turning to `C/C1=C/CC[C@@H](C)c2cc(O)c(C)cc2C1`, the inhibition was 24.4% in the assay filed under Sus scrofa [1], 66.7% in the assay listed under Sus scrofa [2], 51% in the assay listed under Sus scrofa [3] and 54.6% in the assay filed under Sus scrofa [4]. The inhibition result in the assay listed under Sus scrofa [5] was “Active”. For the same compound, the outcome in the assay listed under Sus scrofa [6] was Active. Besides, the inhibition result in the assay listed under Sus scrofa [7] is “inactive”.
In the case of `C/C1=C/CC[C@@H](C)c2cc(OC(=O)c3ccccc3)c(C)cc2C1`, the inhibition in the assay filed under Sus scrofa [1] is 11.8%; in the assay listed under Sus scrofa [2], 58.9%; in the assay filed under Sus scrofa [3] it was 56.3%; in the assay listed under Sus scrofa [4] it was 46.2%.
What is called IC50 is the concentration that inhibits the measured activity by half. Consider `Cc1cc2c(cc1OC(=O)c1ccccc1)[C@H](C)CCC[C@]1(C)O[C@H]21`, for which the inhibition in the assay listed under Sus scrofa [1] was determined as 89.9%; in the assay filed under Sus scrofa [2], 78.5%; in the assay listed under Sus scrofa [3], 97.9%; in the assay filed under Sus scrofa [4], 51.8%. Also, the inhibition result in the assay filed under Sus scrofa [5] and in the assay listed under Sus scrofa [7] was “inactive” in each case. The IC50 is 5000 nM in the assay with HCT-116 and 3300 nM in the assay on HeLa.
As for `C/C1=C/c2cc(C)c(O)cc2[C@H](C)CCC1`, the results for the inhibition in the assay listed under Sus scrofa [2] and in the assay listed under Sus scrofa [3] were 56.2% and 58.1%, respectively.
For the compound `COc1cc2c(c(OC)c1OC)-c1ccc(OC)c(=O)cc1[C@@H](NC(C)=O)CC2` [COLCHICINE], the half-maximal inhibitory concentration (IC50) amounted to 40 nM with HCT-116 and 11 nM with HeLa.
Turning to `C/C1=C/c2cc(C)c(OC(=O)c3ccccc3)cc2[C@H](C)CCC1`, the inhibition was 38.7% in the assay filed under Sus scrofa [1], 106% in the assay listed under Sus scrofa [2], 35.4% in the assay listed under Sus scrofa [3] and 86.6% in the assay filed under Sus scrofa [4].
For the compound `Cc1cc2c(cc1OC(=O)c1ccccc1)[C@@]1(C)CC[C@H](O1)[C@H](C)C2`, the inhibition in the assay listed under Sus scrofa [1] is 26.1%; in the assay listed under Sus scrofa [2] it was 46.9%; in the assay filed under Sus scrofa [4], 76.9%.
Take `Cc1cc2c(cc1OC(=O)c1ccccc1)[C@H](C)CC[C@@H]1O[C@]1(C)C2`: the inhibition in the assay filed under Sus scrofa [1] amounted to 30.3%; in the assay listed under Sus scrofa [2] it was 42.2%; in the assay listed under Sus scrofa [3], 47.9%; in the assay listed under Sus scrofa [4] it was 10.9%.
On to `Cc1cc2c(cc1O)[C@H](C)CC[C@@H]1O[C@]1(C)C2`, for which the inhibition in the assay filed under Sus scrofa [1] amounted to 48.7%; in the assay filed under Sus scrofa [2], 44.7%; in the assay filed under Sus scrofa [3], 46.9%; in the assay listed under Sus scrofa [4], 33.6%. Further, in the assay filed under Sus scrofa [5], the inhibition result is “Active”. Moreover, the inhibition result in the assay listed under Sus scrofa [7] is “inactive”.
Regarding `Cc1cc2c(cc1OC(=O)c1ccccc1)[C@@]1(C)CCC[C@H](C)[C@@H]2O1`, the inhibition in the assay listed under Sus scrofa [1] is 9.2%; in the assay listed under Sus scrofa [2], -5.7%; in the assay listed under Sus scrofa [3], 2.1%; in the assay listed under Sus scrofa [4], -3.4%.
Consider `Cc1cc2c(cc1O)[C@@]1(C)CCC[C@H](C)[C@@H]2O1`, for which the inhibition was determined as 38.7% in the assay filed under Sus scrofa [1], 62.5% in the assay filed under Sus scrofa [2], 21.9% in the assay listed under Sus scrofa [3] and 76.1% in the assay filed under Sus scrofa [4].
